Measurements from ChEMBL document CHEMBL3108741 (J Med Chem, 2014).
The source made the active and inactive calls.

What was measured:
Rattus norvegicus [1] = species on record: Rattus norvegicus; assay: […] of rat alpha1beta2gamma2L GABAA receptor expressed in Xenopus laevis oocytes assessed as chloride current elicitation at 10 uM by two-electrode voltage clamp technique relative to GABA; format: cell-based
Outline: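 Rat α1β2γ2L GABAA receptors expressed in Xenopus oocytes, at least four oocytes. Direct current gated by 10 μM compound without GABA, expressed as the ratio of compound-only current to current evoked by 2 μM GABA; mean ± SEM.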

HEK293 [2] = assay: Positive allosteric modulation of wild type rat alpha1beta2gamma2L GABAA receptor expressed in HEK293 cells assessed as longest-lived intracluster open time at 20 uM by […] relative to control; format: cell-based
Xenopus laevis [3] = assay: Anesthetic effect on prelimb-bud stage Xenopus laevis tadpole assessed as loss of swimming reflex after 3 hrs; format: functional, organism-based
[4] = Lipophilicity, log P of the compound; format: physicochemical; conditions: octanol/water
Rattus norvegicus [5] = species on record: Rattus norvegicus; assay: Positive allosteric modulation of rat alpha1beta2gamma2L GABAA receptor expressed in Xenopus laevis oocytes assessed as potentiation of GABA-induced chloride current elicitation at 10 uM by two-electrode voltage clamp technique relative to control; format: cell-based
[6] = Displacement of [35S]TBPS from rat picrotoxin binding site of GABAA receptor after 2 hrs by scintillation counting analysis
Outline: (§1)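 [35S]TBPS binding inhibition; duplicate experiments each run in triplicate, mean ± SEM. Highest concentration tested 30 μM; IC50 from fitted binding curve, with maximal displacement noted where inhibition was partial.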

HEK293 [7] = assay: Positive allosteric modulation of wild type rat alpha1beta2gamma2L GABAA receptor expressed in HEK293 cells assessed as longest-lived intracluster closed time at 20 uM by […] relative to control; format: cell-based
HEK293 [8] = assay: Positive allosteric modulation of wild type rat alpha1beta2gamma2L GABAA receptor expressed in HEK293 cells assessed as OT long at 20 uM by […]; format: cell-based
Outline: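 Single-channel recording of rat wild-type α1β2γ2L GABAA receptors. Receptors were activated by 50 μM GABA with or without 20 μM compound, in 4-7 patches. Intracluster open-time histograms were fitted to sums of two or three exponentials, and the long open-time component was taken from the fit.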

Rattus norvegicus [9] = species on record: Rattus norvegicus; assay: Positive allosteric modulation of rat alpha1beta2gamma2L GABAA receptor expressed in Xenopus laevis oocytes assessed as potentiation of GABA-induced chloride current elicitation by two-electrode voltage clamp technique relative to control; format: cell-based
Rattus norvegicus [10] = species on record: Rattus norvegicus; assay: Positive allosteric modulation of rat alpha1beta2gamma2L GABAA receptor expressed in Xenopus laevis oocytes assessed as potentiation of GABA-induced chloride current elicitation at 0.1 uM by two-electrode voltage clamp technique relative to control; format: cell-based
Rattus norvegicus [11] = species on record: Rattus norvegicus; assay: Positive allosteric modulation of rat alpha1beta2gamma2L GABAA receptor expressed in Xenopus laevis oocytes assessed as potentiation of GABA-induced chloride current elicitation at 1 uM by two-electrode voltage clamp technique relative to control; format: cell-based
Xenopus laevis [12] = assay: Anesthetic effect on prelimb-bud stage Xenopus laevis tadpole assessed as loss of righting reflex after 3 hrs; format: functional, organism-based
Rattus norvegicus [13] = species on record: Rattus norvegicus; assay: Displacement of [35S]TBPS from rat picrotoxin binding site of GABAA receptor at 30 uM after 2 hrs by scintillation counting analysis; outline: as §1
Xenopus laevis [14] = assay: Anesthetic effect on prelimb-bud stage Xenopus laevis tadpole assessed as loss of swimming reflex at 10 uM after 3 hrs; format: functional, organism-based
Xenopus laevis [15] = assay: Anesthetic effect on prelimb-bud stage Xenopus laevis tadpole assessed as loss of righting reflex at 10 uM after 3 hrs; format: functional, organism-based
HEK293 [16] = assay: Positive allosteric modulation of rat alpha1S240Lbeta2gamma2L GABAA receptor mutant expressed in HEK293 cells assessed as potentiation of GABA-induced chloride current elicitation at 20 uM by […] relative to control; format: cell-based
Outline: (§2)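 HEK 293 cells expressing wild-type or α1 mutant receptors, whole-cell recording. Peak currents elicited by GABA at 5 μM for wild type or 10 μM for mutants (11–17% of maximal), with or without 20 μM compound. Mean ± S.D., 4–7 cells per receptor–compound combination.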

Mus musculus [17] = assay: Anesthetic effect in mouse assessed as recovery of righting reflex at 1 to 8 mg/kg, iv; format: functional; conditions: dose mg/kg 1-8
Outline: (§3)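 Mice, tail vein injection; compound in 22.5% aqueous 2-(hydroxypropyl)-β-cyclodextrin, lower doses by serial dilution of the 8 mg/kg stock with 0.9% saline. Anesthesia scored as loss of righting reflex; duration of LRR recorded at each dose.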

HEK293 [18] = assay: Positive allosteric modulation of wild type rat alpha1beta2gamma2L GABAA receptor expressed in HEK293 cells assessed as potentiation of GABA-induced chloride current elicitation at 20 uM by […] relative to control; format: cell-based; outline: as §2
HEK293 [19] = assay: Positive allosteric modulation of rat alpha1Q241Lbeta2gamma2L GABAA receptor mutant expressed in HEK293 cells assessed as potentiation of GABA-induced chloride current elicitation at 20 uM by […] relative to control; format: cell-based; outline: as §2
Mus musculus [20] = assay: Anesthetic effect in mouse assessed as duration of loss of righting reflex at 16 mg/kg, iv; format: functional; outline: as §3
Mus musculus [21] = assay: Anesthetic effect in mouse assessed as recovery of righting reflex at 8 to 16 mg/kg, iv; format: functional; conditions: dose mg/kg 8-16
Outline: (§4)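 Mice were given intravenous tail-vein injections at 8 and 16 mg/kg. The compound was in 22.5% aqueous 2-(hydroxypropyl)-β-cyclodextrin. Anesthesia was defined as loss of righting reflex, and onset, duration and recovery of the reflex were followed.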

HEK293 [22] = assay: Positive allosteric modulation of rat alpha1W245Lbeta2gamma2L GABAA receptor mutant expressed in HEK293 cells assessed as potentiation of GABA-induced chloride current elicitation at 20 uM by […] relative to control; format: cell-based; outline: as §2
Mus musculus [23] = assay: Anesthetic effect in mouse assessed as duration of loss of righting reflex at 8 mg/kg, iv; format: functional
Outline: (§5)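 Tail-vein injection in mice, with anesthesia read as loss of righting reflex (LRR): duration, onset and recovery scored. Compounds were dissolved in 22.5% aqueous 2-(hydroxypropyl)-β-cyclodextrin. Lower doses came from serial dilution of the 8 mg/kg solution with 0.9% saline. Doses tested were 1, 2, 4 and 8 mg/kg.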

Mus musculus [24] = assay: Anesthetic effect in mouse assessed as onset of loss of righting reflex at 1 to 8 mg/kg, iv; format: functional; conditions: dose mg/kg 1-8; outline: as §5
Mus musculus [25] = assay: Anesthetic effect in mouse assessed as onset of loss of righting reflex at 8 to 16 mg/kg, iv; format: functional; conditions: dose mg/kg 8-16; outline: as §4
Mus musculus [26] = assay: Anesthetic effect in mouse assessed as duration of loss of righting reflex at 2 mg/kg, iv; format: functional; outline: as §5
Mus musculus [27] = assay: Anesthetic effect in mouse assessed as duration of loss of righting reflex at 4 mg/kg, iv; format: functional; outline: as §5
Mus musculus [28] = assay: Anesthetic effect in mouse assessed as duration of loss of righting reflex at 1 mg/kg, iv; format: functional, organism-based; parameters: dose 1 mg/kg; outline: as §5

| Structure (SMILES) | Ratio (Rattus norvegicus [1]) | Ratio (HEK293 [2]) | EC50 (Xenopus laevis [3]) [nM] | logP [4] | Ratio (Rattus norvegicus [5]) | IC50 [6] [nM] | Ratio (HEK293 [7]) | TIME (HEK293 [8]) [ms] | Activity (Rattus norvegicus [9]) | Ratio (Rattus norvegicus [10]) | Ratio (Rattus norvegicus [11]) | EC50 (Xenopus laevis [12]) [nM] | further results |
| --- | --- | --- | --- | --- | --- | --- | --- | --- | --- | --- | --- | --- | --- |
| C[C@@]12CC[C@@H]3[C@@H]4CC[C@H](O)C[C@H]4CC[C@H]3[C@@H]1CC(=O)C2 | 0.02 | 0.2 | 5480 | 3.24 | 10.5 | 238 | 0.11 | 9.8 | Dose-dependent effect | 0.97 | 2.43 | 1160 |  |
| O=C1C[C@@H]2CC[C@H]3[C@@H](CC[C@@H]4C[C@@H](O)CC[C@H]43)[C@@H]2C1 | 0 | 0.49 |  | 2.77 | 1.65 | 2020 | 0.27 | 11.5 | Dose-dependent effect | 0.8 | 0.76 |  | inhibition (Rattus norvegicus [13]): 88%; Activity (Xenopus laevis [14]): inactive; Activity (Xenopus laevis [15]): inactive |
| C[C@@]12CC[C@H]3[C@@H](CC[C@@H]4C[C@@H](O)CC[C@]43C)[C@@H]1CC(=O)C2 | 0.15 | 0.57 | 1730 | 3.71 | 34.7 | 81 | 0.05 | 12.4 | Dose-dependent effect | 1.42 | 7.72 | 550 | Ratio (HEK293 [16]): 7.6; Time (Mus musculus [17]): 1 min; Ratio (HEK293 [18]): 7.8; Ratio (HEK293 [19]): 1.3; Time (Mus musculus [20]): 7 min; Time (Mus musculus [21]): 1 min; Ratio (HEK293 [22]): 1; Time (Mus musculus [23]): 3 min; Time (Mus musculus [24]): <30 s; Time (Mus musculus [25]): <30 s |
| CO[C@H]1[C@H](O)CC[C@]2(C)[C@H]3CC[C@]4(C)C(=O)CC[C@H]4[C@@H]3CC[C@@H]12 | 0.12 |  |  |  | 0.91 | > 30000 |  |  | Dose-dependent effect | 1.08 | 1.01 |  | inhibition (Rattus norvegicus [13]): 45%; Activity (Xenopus laevis [14]): inactive; Activity (Xenopus laevis [15]): inactive |
| CO[C@H]1[C@H]2CC[C@@H]3[C@H](CC[C@@]4(C)C(=O)CC[C@@H]34)[C@]2(C)CC[C@@H]1O | 0.05 |  | 2940 |  | 12.2 | 198 |  |  | Dose-dependent effect | 1.21 | 3.67 | 590 |  |
| CO[C@@H]1C[C@]2(C)[C@H](CC[C@H]3[C@@H]4CC(=O)C[C@]4(C)CC[C@@H]32)C[C@H]1O | 0.01 |  | 10300 |  | 2.95 | 3030 |  |  | Dose-dependent effect | 0.91 | 1.03 | 2910 |  |
| CO[C@H]1[C@H](O)CC[C@]2(C)[C@H]3CC[C@]4(C)CC(=O)C[C@H]4[C@@H]3CC[C@@H]12 | 0.02 |  | 13500 |  | 0.69 | 6680 |  |  | Dose-dependent effect | 0.88 | 0.72 | 3150 | inhibition (Rattus norvegicus [13]): 65% |
| CO[C@H]1[C@H]2CC[C@H]3[C@@H]4CC(=O)C[C@]4(C)CC[C@@H]3[C@]2(C)CC[C@@H]1O | 0.08 | 0.53 | 1730 | 3.19 | 16 | 83 | 0.06 | 17.7 | Dose-dependent effect | 1.41 | 6.48 | 340 | Ratio (HEK293 [16]): 9.4; Time (Mus musculus [17]): 1 min; Ratio (HEK293 [18]): 9.2; Time (Mus musculus [26]): 1 min; Time (Mus musculus [27]): 5 min; Ratio (HEK293 [19]): 1.3; Time (Mus musculus [21]): 1 min; Activity (Mus musculus [28]): inactive; Ratio (HEK293 [22]): 0.9; Time (Mus musculus [23]): 9 min; Time (Mus musculus [24]): <30 s; Time (Mus musculus [25]): <30 s |
| C[C@@]12CC[C@H](O)C[C@H]1CC[C@H]1[C@@H]3CC(=O)C[C@@H]3CC[C@@H]12 | 0.01 | 0.53 |  |  | 3.56 | 1520 | 0.21 | 16.1 | Dose-dependent effect | 0.93 | 1.13 | 3640 | Activity (Xenopus laevis [14]): inactive |
| CC(=O)[C@H]1CC[C@H]2[C@@H]3CC[C@H]4C[C@H](O)CC[C@]4(C)[C@H]3C(=O)C[C@]12C [ALFAXALONE] |  |  |  |  |  |  |  |  |  |  |  |  | Time (Mus musculus [17]): 1 min; Time (Mus musculus [20]): 4 min; Time (Mus musculus [21]): 1 min; Time (Mus musculus [24]): <30 s; Time (Mus musculus [25]): <30 s |
| CO[C@H]1C[C@@]2(C)[C@@H](CC[C@H]3[C@@H]4CC(=O)C[C@@]4(C)CC[C@@H]32)C[C@@H]1O | 0.01 |  | 9290 |  | 4.48 | 1270 |  |  | Dose-dependent effect | 0.92 | 1.23 | 3150 |  |
| CC(=O)[C@H]1CC[C@H]2[C@@H]3CC[C@H]4C[C@H](O)CC[C@]4(C)[C@H]3CC[C@]12C [BREXANOLONE] | 0.37 |  |  | 4.46 | 9.65 | 74 |  |  | Dose-dependent effect | 1.26 | 3.89 |  |  |
| C[C@]12CC[C@H]3[C@@H](CC[C@H]4C[C@H](O)CC[C@@]43C)[C@@H]1CC(=O)C2 | -0.02 |  | 7540 |  | 9.98 | 895 |  |  | Dose-dependent effect | 1.01 | 1.38 | 3600 |  |
| CO[C@@H]1C[C@]2(C)[C@H](CC[C@@H]3[C@@H]2CC[C@@]2(C)C(=O)CC[C@@H]32)C[C@H]1O | -0.01 |  | > 10000 |  | 1.53 | 6490 |  |  | Dose-dependent effect | 0.93 | 0.93 | 2390 |  |
| CO[C@H]1C[C@@]2(C)[C@@H](CC[C@@H]3[C@@H]2CC[C@]2(C)C(=O)CC[C@@H]32)C[C@@H]1O | 0.08 |  | > 10000 |  | 3.39 | 2190 |  |  | Dose-dependent effect | 0.84 | 1.04 | 5090 |  |
